Tests used:
A549 = test: Antitumor activity against human A549 cells after 5 days by MTT assay; format: functional, cell-based; details: A549, 120 h
How it was run: (§1)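 Five human cancer lines (prostate PC-3, glioblastoma U373-MG, colorectal LoVo, NSCLC A549, breast MCF-7) plated at 10⁴ to 3×10⁴ cells/mL depending on cell type, allowed 24 h to attach, then cultured 120 h with or without drug at nine concentrations. MTT reduction to formazan read at 570 nm (reference 630 nm).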

[1] = Antitumor activity against human U373MG cells after 5 days by MTT assay; format: functional, cell-based, U-373MG ATCC; details: U373 MG, 120 h; how it was run: as §1
MCF7 [2] = test: Antitumor activity against human MCF7 cells after 5 days by MTT assay; format: functional, cell-based; details: MCF7, 120 h; how it was run: as §1
LoVo = test: Antitumor activity against human LoVo cells after 5 days by MTT assay; format: functional, cell-based; details: 120 h; how it was run: as §1
PC-3 = test: Antitumor activity against human PC3 cells after 5 days by MTT assay; format: functional, cell-based; details: PC-3, 120 h; how it was run: as §1
[3] = Inhibition of mouse NIH/3T3 cell proliferation by MTT assay; format: cell-based; details: NIH3T3
HeLa [4] = test: Inhibition of human HeLa cell proliferation; format: functional, cell-based
[5] = Stability in phosphate buffer of pH 7.4 after 6 days; format: physicochemical; details: read-out: Stability
How it was run: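 Compound dissolved at 1 mM in DMSO, diluted with phosphate buffer pH 7.4 to 1 mL, incubated sealed at 37 °C for 6 days. A t0 aliquot was held at 4 °C. HPLC with 280 nm detection and duplicate injections, with expected degradation products as references. Stability is taken as compound peak area over (compound + degradation product) peak area.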

[6] = Toxicity in ip dosed B6D2F1 mouse assessed as maximum tolerated dose after 28 days; format: organism-based; details: in vivo
How it was run: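 Healthy mice, three per group, each given a single ip dose and observed for up to 28 days. The MTD index is the highest single dose given without causing any deaths in the group.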

CHO [7] = test: Inhibition of verapamil-resistant CHO cell proliferation by colony-forming assay; format: cell-based; details: Cricetulus griseus
Drosophila melanogaster = test: Inhibition of Drosophila melanogaster DNA topoisomerase 2-mediated pBR322 DNA relaxation by agarose gel electrophoresis
CHO [8] = test: Inhibition of CHO cell proliferation by colony-forming assay; format: cell-based; details: Cricetulus griseus
MG-63 = test: Inhibition of human MG63 cell proliferation assessed as bromodeoxyuridine incorporation during DNA synthesis after 48 hrs by ELISA; format: functional, cell-based; details: MG-63, 48 h
HeLa [9] = test: Inhibition of human HeLa cell proliferation assessed as bromodeoxyuridine incorporation during DNA synthesis after 48 hrs by ELISA; format: functional, cell-based
MC3T3-E1 = test: Inhibition of mouse MC3T3-E1 cell proliferation after 48 to 72 hrs; format: functional, cell-based
NCI-H460 = test: Inhibition of human NCI-H460 cell proliferation by sulphorodhamine B assay; format: functional, cell-based
EJ = test: Inhibition of human EJ cell proliferation by MTT assay; format: functional, cell-based
MCF7 [10] = test: Inhibition of human MCF7 cell proliferation by MTT assay; format: functional, cell-based
KB = test: Inhibition of human KB cell proliferation by MTT assay; format: functional, cell-based
SW480 = test: Inhibition of human SW480 cell proliferation by MTT assay; format: functional, cell-based
SK-MEL = test: Inhibition of human SK-MEL cell proliferation by MTT assay; format: functional, cell-based
A-431 = test: Inhibition of human A431 cell proliferation by MTT assay; format: functional, cell-based

Row | IC50 (A549) [µM] | IC50 (MCF7 [2]) [µM] | IC50 (LoVo) [µM] | IC50 (PC-3) [µM] | SMILES | IC50 [1] [µM] | also measured
1 | 373 | 279 | 268 | 176 | CC(=O)OCC(=O)N1CCN(c2cc3c(cc2F)c(=O)c(C(=O)O)cn3C2CC2)CC1 | 99 | 
2 | 56 | 96 | 101 | 94 | CCCCCCCCCCCCCC(=O)N1CCN(c2cc3c(cc2F)c(=O)c(C(=O)O)cn3C2CC2)CC1 | 205 | 
3 |  |  |  |  | C[C@@H]1CN(c2c(F)c(N)c3c(=O)c(C(=O)O)cn(C4CC4)c3c2F)C[C@H](C)N1 [SPARFLOXACIN] |  | IC50 [3]: 122 µM; IC50 (HeLa [4]): 265 µM
4 | 20 | 72 | 27 | 14 | CCCCCC(=O)OCC(=O)N1CCN(c2cc3c(cc2F)c(=O)c(C(=O)O)cn3C2CC2)CC1 | 28 | remaining at 144 h [5]: > 99%
5 | 697 | 172 | 148 | 85 | CCCC(=O)N1CCN(c2cc3c(cc2F)c(=O)c(C(=O)O)cn3C2CC2)CC1 | 104 | 
6 | 64 | 316 | 87 | 73 | CCCCC(=O)N1CCN(c2cc3c(cc2F)c(=O)c(C(=O)O)cn3C2CC2)CC1 | 86 | 
7 | 456 | 985 | 408 | 433 | O=C(O)c1cn(C2CC2)c2cc(N3CCN(C(=O)CO)CC3)c(F)cc2c1=O | 294 | 
8 | 584 | 803 | 323 | 680 | CC(=O)N1CCN(c2cc3c(cc2F)c(=O)c(C(=O)O)cn3C2CC2)CC1 | 535 | 
9 | 38 | 35 | 30 | 30 | CCCCCCCCCOC(=O)N1CCN(c2cc3c(cc2F)c(=O)c(C(=O)O)cn3C2CC2)CC1 | 283 | 
10 | 44 | 20 | 32 | 24 | CCCCCCCCCCOC(=O)N1CCN(c2cc3c(cc2F)c(=O)c(C(=O)O)cn3C2CC2)CC1 | 401 | 
11 | 6 | 26 | 30 | 7 | CCCCCCCCC(=O)N1CCN(c2cc3c(cc2F)c(=O)c(C(=O)O)cn3C2CC2)CC1 | 24 | 
12 | 216 | 255 | 267 | 257 | CCCCCCCCC(=O)OCC(=O)N1CCN(c2cc3c(cc2F)c(=O)c(C(=O)O)cn3C2CC2)CC1 | 272 | 
13 |  |  |  |  | CCCCCCCCCCCCCCCC(=O)N1CCN(c2cc3c(cc2F)c(=O)c(C(=O)O)cn3C2CC2)CC1 |  | remaining at 144 h [5]: 100%
14 |  |  |  |  | O=C(O)c1cn(C2CC2)c2cc(-c3ccc(O)cc3)c(F)cc2c1=O |  | IC50 (CHO [7]): 40 µM; Activity (Drosophila melanogaster): 130 µM; IC50 (CHO [8]): 20 µM
15 |  |  |  |  | NC1CCN(c2nc3c(cc2F)c(=O)c(C(=O)O)cn3-c2ccc(F)cc2F)C1 (stereo not drawn) [TOSUFLOXACIN] |  | IC50 (HeLa [4]): 32 µM
16 | 273 | 353 | 317 | 416 | CCCCCCCCCC(=O)OCC(=O)N1CCN(c2cc3c(cc2F)c(=O)c(C(=O)O)cn3C2CC2)CC1 | 291 | 
17 |  |  |  |  | CCn1cc(C(=O)O)c(=O)c2cc(F)c(N3CCNC(C)C3)c(F)c21 (stereo not drawn) [LOMEFLOXACIN] |  | IC50 [3]: 483 µM; IC50 (HeLa [4]): 410 µM
18 | 509 | 85 | 93 | 246 | CC(C)(C)C(=O)N1CCN(c2cc3c(cc2F)c(=O)c(C(=O)O)cn3C2CC2)CC1 | 67 | 

Row | IC50 (A549) [µM] | IC50 (MCF7 [2]) [µM] | IC50 (LoVo) [µM] | IC50 (PC-3) [µM] | SMILES | IC50 [1] [µM] | also measured
19 |  |  |  |  | O=C(O)c1cn(C2CC2)c2c(F)c(-c3ccc(O)cc3)c(F)cc2c1=O |  | IC50 (CHO [7]): 12 µM; Activity (Drosophila melanogaster): 60 µM; IC50 (CHO [8]): 9 µM
20 | 273 | 200 | 347 | 217 | CCCCCCCCCCCCOC(=O)N1CCN(c2cc3c(cc2F)c(=O)c(C(=O)O)cn3C2CC2)CC1 | 94 | 
21 |  |  |  |  | COc1c(N2C[C@@H]3CCCN[C@@H]3C2)c(F)cc2c(=O)c(C(=O)O)cn(C3CC3)c12 [MOXIFLOXACIN] |  | IC50 (MG-63): 230 µM; IC50 (HeLa [9]): 320 µM
22 | 7 | 108 | 45 | 4 | CCCCCCCCCCCC(=O)N1CCN(c2cc3c(cc2F)c(=O)c(C(=O)O)cn3C2CC2)CC1 | 18 | 
23 |  |  |  |  | C[C@H]1COc2c(N3CCN(C)CC3)c(F)cc3c(=O)c(C(=O)O)cn1c23 [LEVOFLOXACIN] |  | IC50 (MC3T3-E1): 220 µM; IC50 (NCI-H460): 152 µM
24 | > 1000 | 816 | 828 |  | CCCCCCCCCCC(=O)OCC(=O)N1CCN(c2cc3c(cc2F)c(=O)c(C(=O)O)cn3C2CC2)CC1 | > 1000 | 
25 | 16 | 818 | 29 | 23 | CCCCCCCC(=O)OCC(=O)N1CCN(c2cc3c(cc2F)c(=O)c(C(=O)O)cn3C2CC2)CC1 | 53 | remaining at 144 h [5]: > 97%
26 |  |  |  |  | CCn1cc(C(=O)O)c(=O)c2cc(F)c(N3CCNCC3)cc21 [NORFLOXACIN] |  | IC50 [3]: > 1000 µM; IC50 (EJ): 210 µM; IC50 (HeLa [4]): 390 µM; IC50 (MCF7 [10]): 238 µM; IC50 (KB): 150 µM; IC50 (SW480): 168 µM; IC50 (SK-MEL): 194 µM; IC50 (A-431): 70 µM; IC50 (NCI-H460): 86 µM
27 | 402 | 727 | 306 | 352 | CCC(=O)N1CCN(c2cc3c(cc2F)c(=O)c(C(=O)O)cn3C2CC2)CC1 | 279 | 
28 |  |  |  |  | CCn1cc(C(=O)O)c(=O)c2cc(F)c(N3CCNCC3)nc21 [ENOXACIN] |  | IC50 (EJ): 178 µM; IC50 (HeLa [4]): 170 µM; IC50 (MCF7 [10]): 193 µM; IC50 (KB): 137 µM; IC50 (SW480): 159 µM; IC50 (SK-MEL): 196 µM; IC50 (A-431): 150 µM; IC50 (NCI-H460): 36 µM
29 | 742 | 828 | 766 | 745 | CCCCCCCCCCCCCC(=O)OCC(=O)N1CCN(c2cc3c(cc2F)c(=O)c(C(=O)O)cn3C2CC2)CC1 | 748 | 
30 |  |  |  |  | N[C@@H]1[C@H]2CN(c3nc4c(cc3F)c(=O)c(C(=O)O)cn4-c3ccc(F)cc3F)C[C@@H]12 [TROVAFLOXACIN] |  | IC50 (MC3T3-E1): < 1.2 µM
31 | 15 | 621 | 39 | 3 | CCCCCCCCCCCC(=O)OCC(=O)N1CCN(c2cc3c(cc2F)c(=O)c(C(=O)O)cn3C2CC2)CC1 | 49 | remaining at 144 h [5]: > 98%
32 | 112 | 56 | 75 | 30 | CCCCCCCCCCCCCCCC(=O)OCC(=O)N1CCN(c2cc3c(cc2F)c(=O)c(C(=O)O)cn3C2CC2)CC1 | 119 | 
33 | 456 | 1000 | 613 | 715 | CCCC(=O)OCC(=O)N1CCN(c2cc3c(cc2F)c(=O)c(C(=O)O)cn3C2CC2)CC1 | 586 | remaining at 144 h [5]: 100%
34 |  |  |  |  | COc1c(N2CCNC(C)C2)c(F)cc2c(=O)c(C(=O)O)cn(C3CC3)c12 (stereo not drawn) [GATIFLOXACIN] |  | IC50 (HeLa [4]): 400 µM
35 | 29 | 32 | 41 | 243 | O=C(O)c1cn(C2CC2)c2cc(N3CCN(C(=O)Cc4ccccc4)CC3)c(F)cc2c1=O | 34 | 

Row | SMILES | IC50 (A549) [µM] | IC50 (MCF7 [2]) [µM] | IC50 (LoVo) [µM] | IC50 (PC-3) [µM] | IC50 [1] [µM] | also measured
36 | CCCCCCC(=O)N1CCN(c2cc3c(cc2F)c(=O)c(C(=O)O)cn3C2CC2)CC1 | 808 | 754 | 793 | 779 | 729 | remaining at 144 h [5]: 100%; MTD at 672 h [6]: > 80 mg/kg
37 | CCOC(=O)N1CCN(c2cc3c(cc2F)c(=O)c(C(=O)O)cn3C2CC2)CC1 | > 1000 | 455 | 272 | 385 | 228 | remaining at 144 h [5]: 100%; MTD at 672 h [6]: > 80 mg/kg
38 | CCCCCCCCCC(=O)N1CCN(c2cc3c(cc2F)c(=O)c(C(=O)O)cn3C2CC2)CC1 | 3 | 20 | 7 | 4 | 5 | remaining at 144 h [5]: 100%; MTD at 672 h [6]: > 80 mg/kg
39 | CCCCCCCCOC(=O)N1CCN(c2cc3c(cc2F)c(=O)c(C(=O)O)cn3C2CC2)CC1 | 21 | 23 | 43 | 24 | 79 | remaining at 144 h [5]: 100%; MTD at 672 h [6]: > 80 mg/kg
40 | CCCCOC(=O)N1CCN(c2cc3c(cc2F)c(=O)c(C(=O)O)cn3C2CC2)CC1 | 42 | 14 | 52 | 9 | 31 | remaining at 144 h [5]: 100%; MTD at 672 h [6]: > 80 mg/kg
